Data reported in ChEMBL document CHEMBL1828498, “Identification and characterization of a novel integrin-linked kinase inhibitor” (J Med Chem, 2011).
Calls of active or inactive are those of the source. No cut-off for these calls is given here.

Assays:
PC-3 [1] = test: Induction of apoptosis in human PC3 cells assessed as early apoptotic cells at 1 uM by annexin V/PI staining (reference value: 5.6%); format: functional
[2] = molecular target: T1, Scaffold protein ILK (Homo sapiens) (UniProt Q13418); test: Inhibition of ILK in human PC3 cells assessed as decrease in phosphorylated p38 concentration by Western blot analysis; format: cell-based; details: PC-3
T1 sequence (whole entry): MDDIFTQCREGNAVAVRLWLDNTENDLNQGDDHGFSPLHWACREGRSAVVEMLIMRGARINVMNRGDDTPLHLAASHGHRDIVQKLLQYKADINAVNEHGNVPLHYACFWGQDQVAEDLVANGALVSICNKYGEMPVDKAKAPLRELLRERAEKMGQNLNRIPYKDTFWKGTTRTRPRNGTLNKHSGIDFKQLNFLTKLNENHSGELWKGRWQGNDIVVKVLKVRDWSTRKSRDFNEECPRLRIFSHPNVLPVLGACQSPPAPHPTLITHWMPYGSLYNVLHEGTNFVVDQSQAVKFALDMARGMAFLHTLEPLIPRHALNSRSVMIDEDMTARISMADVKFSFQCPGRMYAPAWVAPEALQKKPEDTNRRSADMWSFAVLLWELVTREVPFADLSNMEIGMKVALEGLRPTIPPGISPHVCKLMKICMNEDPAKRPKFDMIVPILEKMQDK
Summary of the method: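 PC-3 cells exposed to graded concentrations for 24 h in 5% FBS medium. Immunoblotting for phospho-Tyr397-FAK, ERK1/2, p38 and JNK. Lysis in 1% SDS buffer, primary antibody 1:1000 at 4°C for 2 h, ECL. Three independent experiments.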

[3] = molecular target: T1, Scaffold protein ILK (Homo sapiens); test: Inhibition of ILK in human PC3 cells expressing constitutively active ILK assessed as decrease in phosphorylated ERK1/2 concentration by Western blot analysis; format: cell-based; details: PC-3
Summary of the method: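 Stable PC-3 clones expressing GFP-CA-ILK (G418 250 μg/mL selection, GFP sorting) treated 24 h in 5% FBS medium. Phospho-ERK1/2 and phospho-p38 detected by immunoblot with ECL. Representative of three experiments.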

Mus musculus [4] = test: Toxicity in nude mouse assessed as weight loss at 25 mg/kg, po administered for 35 days; format: organism-based; parameters: dose 25 mg/kg, route oral; details: in vivo, 840 h
Summary of the method: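 Male NCr nude mice bearing s.c. PC-3 tumors, dosed once daily by oral gavage in 0.5% methylcellulose/0.1% Tween 80 vehicle, 10 μL/g, for 35 days; body weight recorded weekly.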

Mus musculus [5] = test: Decrease in phosphorylation of EGFR in human PC3 cells xenografted nude mouse tumor lysate at 25 mg/kg, po administered for 35 days by Western blot analysis; format: functional, organism-based; parameters: dose 25 mg/kg; details: Neoplasm, PC-3
Summary of the method: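 Male NCr athymic nude mice, 5–7 weeks, with s.c. PC-3 xenografts (0.5 × 10^6 cells in 50% Matrigel), dosed by oral gavage once daily for 35 days. Vehicle 0.5% methylcellulose, 0.1% Tween 80 in water, 10 μL/g. Tumors snap-frozen at sacrifice; three tumors per group immunoblotted.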

PC-3 [6] = test: Reduction in YB-1 concentration in human PC3 cells after 24 hrs by Western blot analysis; format: functional, cell-based
Summary of the method: (§1)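 PC-3 versus stable PC-3/CA-ILK, or SKBR3 versus transient SKBR3/CA-ILK (electroporation, used 48 h after), treated 24 h in 5% FBS medium; immunoblotting with ECL; representative of three experiments.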

PC-3 [7] = test: Reduction in HER2 concentration in human PC3 cells expressing constitutively active ILK after 24 hrs by Western blot analysis; format: functional, cell-based; summary of the method: as §1
[8] = molecular target: T1, Scaffold protein ILK (Homo sapiens); test: Inhibition of ILK in human PC3 cells assessed as decrease in MLC phosphorylation by Western blot analysis; format: cell-based; details: PC-3
Summary of the method: (§2)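 PC-3 and MDA-MB-231 cells exposed 24 h in 5% FBS medium across a concentration series. Phospho-GSK3β (Ser9) and phospho-MLC (Thr18/Ser19) detected by immunoblot: SDS lysis, primary 1:1000 at 4°C for 2 h, HRP secondary, ECL. Representative of three experiments.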

[9] = molecular target: Mast/stem cell growth factor receptor Kit (Homo sapiens) (UniProt P10721); test: Inhibition of cKit at 5 uM assessed as remaining activity
Mast/stem cell growth factor receptor Kit (Homo sapiens), sequence (P10721 whole entry): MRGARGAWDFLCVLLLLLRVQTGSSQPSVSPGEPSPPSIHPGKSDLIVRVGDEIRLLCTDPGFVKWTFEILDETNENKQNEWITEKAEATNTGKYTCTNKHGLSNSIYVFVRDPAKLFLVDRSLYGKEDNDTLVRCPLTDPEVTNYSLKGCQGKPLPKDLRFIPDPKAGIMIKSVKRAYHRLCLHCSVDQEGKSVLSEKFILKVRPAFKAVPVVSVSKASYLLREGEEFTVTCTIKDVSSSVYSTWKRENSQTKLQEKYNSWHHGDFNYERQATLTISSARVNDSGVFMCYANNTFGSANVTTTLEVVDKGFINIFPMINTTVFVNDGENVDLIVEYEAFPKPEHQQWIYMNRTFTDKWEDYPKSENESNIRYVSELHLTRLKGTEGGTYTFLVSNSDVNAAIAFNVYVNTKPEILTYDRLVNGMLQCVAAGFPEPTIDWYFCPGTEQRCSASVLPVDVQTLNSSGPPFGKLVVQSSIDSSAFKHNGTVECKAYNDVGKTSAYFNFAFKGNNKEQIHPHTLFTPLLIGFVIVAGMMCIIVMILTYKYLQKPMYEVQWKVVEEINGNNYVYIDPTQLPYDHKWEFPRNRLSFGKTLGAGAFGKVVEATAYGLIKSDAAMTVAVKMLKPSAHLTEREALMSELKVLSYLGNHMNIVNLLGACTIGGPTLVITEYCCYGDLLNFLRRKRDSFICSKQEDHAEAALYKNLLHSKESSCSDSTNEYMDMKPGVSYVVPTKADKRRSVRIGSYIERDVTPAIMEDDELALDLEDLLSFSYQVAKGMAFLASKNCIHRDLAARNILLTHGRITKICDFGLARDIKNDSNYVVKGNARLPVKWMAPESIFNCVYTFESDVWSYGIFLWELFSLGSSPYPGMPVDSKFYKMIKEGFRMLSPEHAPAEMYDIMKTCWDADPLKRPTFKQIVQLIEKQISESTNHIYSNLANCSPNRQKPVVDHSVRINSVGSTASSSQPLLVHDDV

SK-BR-3 [10] = test: Antiproliferative activity against human SKBR3 cells assessed as suppression of cell viability by MTT assay; format: functional, cell-based
Summary of the method: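 Cancer lines seeded 5000/well and nonmalignant PrEC/MEC 8000/well in 10% FBS, 24 h before treatment. Compound exposure 24 h in 5% FBS medium, 0.1% final DMSO. MTT (0.25 mg/mL) for 1 h at 37°C, dye solubilized in DMSO, absorbance read at 570 nm. Mean ± SD, n = 6.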

PC-3 [11] = test: Induction of autophagy in human PC3 cells assessed as LC3-II conversion by Western blot analysis; format: functional, cell-based
Summary of the method: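 PC-3 cells treated 24 h in 5% FBS medium. Lysed in 1% SDS/10 mM EDTA/50 mM Tris pH 8.1, equal protein on SDS-PAGE, primary antibody 1:1000 at 4°C for 2 h, HRP secondary, ECL detection. Read-outs PARP cleavage and LC3-II conversion; blots representative of three experiments.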

PC-3 [12] = test: Induction of apoptosis in human PC3 cells assessed as early apoptotic cells at 2 uM by annexin V/PI staining (reference value: 5.6%); format: functional
[13] = molecular target: Tyrosine-protein kinase JAK2 (Homo sapiens) (UniProt O60674); test: Inhibition of Jak2 at 5 uM assessed as remaining activity
Tyrosine-protein kinase JAK2 (Homo sapiens), sequence (O60674 whole entry): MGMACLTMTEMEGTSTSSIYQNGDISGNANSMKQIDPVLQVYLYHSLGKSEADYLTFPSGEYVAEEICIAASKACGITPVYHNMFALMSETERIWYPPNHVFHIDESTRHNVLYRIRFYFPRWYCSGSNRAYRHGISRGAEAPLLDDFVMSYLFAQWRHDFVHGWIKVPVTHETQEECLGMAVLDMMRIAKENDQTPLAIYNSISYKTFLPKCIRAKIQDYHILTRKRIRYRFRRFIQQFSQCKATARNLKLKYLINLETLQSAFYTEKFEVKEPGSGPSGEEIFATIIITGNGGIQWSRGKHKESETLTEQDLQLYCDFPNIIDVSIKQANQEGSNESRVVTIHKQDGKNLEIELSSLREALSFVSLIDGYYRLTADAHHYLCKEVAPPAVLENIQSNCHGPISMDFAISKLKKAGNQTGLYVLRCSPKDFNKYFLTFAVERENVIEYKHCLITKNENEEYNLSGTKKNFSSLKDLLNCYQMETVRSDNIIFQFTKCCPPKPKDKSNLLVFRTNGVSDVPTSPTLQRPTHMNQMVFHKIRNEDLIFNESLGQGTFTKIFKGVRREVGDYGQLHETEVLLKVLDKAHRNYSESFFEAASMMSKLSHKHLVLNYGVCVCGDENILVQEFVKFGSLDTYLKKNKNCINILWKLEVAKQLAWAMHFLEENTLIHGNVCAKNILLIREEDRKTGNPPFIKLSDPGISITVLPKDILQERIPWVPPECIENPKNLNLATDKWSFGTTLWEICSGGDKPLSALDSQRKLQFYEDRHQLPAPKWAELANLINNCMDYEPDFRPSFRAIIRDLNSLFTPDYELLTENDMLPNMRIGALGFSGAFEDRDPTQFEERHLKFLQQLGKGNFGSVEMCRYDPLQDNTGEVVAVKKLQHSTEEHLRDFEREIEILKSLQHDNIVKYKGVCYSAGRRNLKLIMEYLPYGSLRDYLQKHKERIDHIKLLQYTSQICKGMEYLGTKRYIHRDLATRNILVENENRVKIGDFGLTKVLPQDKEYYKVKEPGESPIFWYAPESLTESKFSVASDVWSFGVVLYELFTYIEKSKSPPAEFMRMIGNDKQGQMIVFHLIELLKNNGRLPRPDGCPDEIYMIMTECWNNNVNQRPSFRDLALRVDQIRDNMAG
Summary of the method: (§3)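 Panel of 20 recombinant kinases, profiled by a commercial vendor.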

PC-3 [14] = test: Induction of autophagy in human PC3 cells expressing Atg5 siRNA assessed as LC3-II conversion by Western blot analysis; format: functional, cell-based
Summary of the method: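 Transient Atg5 siRNA transfection of PC-3 by electroporation, cells used 48 h later, then treated. LC3-II conversion detected by immunoblot: SDS lysis, antibody 1:1000 at 4°C for 2 h, ECL. Representative of three independent experiments.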

[15] = molecular target: T1, Scaffold protein ILK (Homo sapiens); test: Inhibition of ILK in human MDA-MB-231 cells assessed as decrease in MLC phosphorylation by Western blot analysis; format: cell-based; summary of the method: as §2
PC-3 [16] = test: Suppression of tumor growth in human PC3 cells xenografted in nude mouse at 25 mg/kg/day, po administered for 35 days relative to control; format: functional
Summary of the method: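 Male NCr athymic nude mice, s.c. 0.5 × 10^6 PC-3 cells in 50% Matrigel; established tumors randomized (n=6) to daily oral gavage in 0.5% methylcellulose/0.1% Tween 80 in water, 10 μL/g, 35 days; weekly caliper volume = width² × length × 0.52; mean ± SEM, ANOVA or t-test.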

SK-BR-3 [17] = test: Reduction in HER2 mRNA expression in human SKBR3 cells expressing constitutively active ILK after 24 hrs by RT-PCR analysis; format: functional, cell-based
Summary of the method: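 PC-3, PC-3/CA-ILK, SKBR3 and SKBR3/CA-ILK cells treated 24 h in 5% FBS medium; total RNA from 1 × 10^6 cells by Trizol, 1 μg reverse-transcribed, then PCR with gene-specific primers and β-actin reference.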

[18] = molecular target: Tyrosine-protein kinase ABL1 (Homo sapiens) (UniProt P00519); test: Inhibition of Abl kinase at 5 uM assessed as remaining activity; summary of the method: as §3
Tyrosine-protein kinase ABL1 (Homo sapiens), sequence (P00519 whole entry): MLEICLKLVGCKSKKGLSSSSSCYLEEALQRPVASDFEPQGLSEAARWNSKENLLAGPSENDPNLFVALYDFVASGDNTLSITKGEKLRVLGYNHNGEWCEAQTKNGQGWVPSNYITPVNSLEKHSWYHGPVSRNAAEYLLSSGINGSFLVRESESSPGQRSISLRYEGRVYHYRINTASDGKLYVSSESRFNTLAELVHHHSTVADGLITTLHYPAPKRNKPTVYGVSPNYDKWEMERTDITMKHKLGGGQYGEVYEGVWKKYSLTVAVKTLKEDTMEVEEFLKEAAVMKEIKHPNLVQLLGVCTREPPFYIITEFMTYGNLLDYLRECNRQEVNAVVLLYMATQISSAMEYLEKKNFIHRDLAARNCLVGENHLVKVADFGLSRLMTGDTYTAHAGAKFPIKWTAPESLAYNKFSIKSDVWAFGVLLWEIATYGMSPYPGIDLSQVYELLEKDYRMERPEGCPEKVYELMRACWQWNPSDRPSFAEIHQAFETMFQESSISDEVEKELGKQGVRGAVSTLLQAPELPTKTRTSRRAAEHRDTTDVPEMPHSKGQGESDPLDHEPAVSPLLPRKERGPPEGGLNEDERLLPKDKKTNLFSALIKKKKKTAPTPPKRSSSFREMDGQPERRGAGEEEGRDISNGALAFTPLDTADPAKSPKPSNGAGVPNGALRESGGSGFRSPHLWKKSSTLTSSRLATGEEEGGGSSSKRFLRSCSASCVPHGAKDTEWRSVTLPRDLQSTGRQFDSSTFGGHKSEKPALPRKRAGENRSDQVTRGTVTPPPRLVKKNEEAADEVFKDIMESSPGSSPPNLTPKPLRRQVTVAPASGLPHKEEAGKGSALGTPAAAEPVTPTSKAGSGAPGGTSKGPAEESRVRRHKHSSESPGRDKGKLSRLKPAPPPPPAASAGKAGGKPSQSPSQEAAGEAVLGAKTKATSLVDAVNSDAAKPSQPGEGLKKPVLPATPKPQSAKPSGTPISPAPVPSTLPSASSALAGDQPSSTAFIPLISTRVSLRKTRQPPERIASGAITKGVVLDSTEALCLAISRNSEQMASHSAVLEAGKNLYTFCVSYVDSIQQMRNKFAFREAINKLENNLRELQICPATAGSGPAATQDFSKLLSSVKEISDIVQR

inhibition [2]: Dose-dependent effect | inhibition [3]: inactive | inhibition [8]: Active | Activity [9]: 100% | IC50 (SK-BR-3 [10]): 1.8 µM | Activity [13]: 114% | inhibition [15]: Active | Activity [18]: 73%
SMILES: CNC(=O)CCc1cc(-c2ccc(-c3ccc(C(F)(F)F)cc3)cc2)n(-c2ccc(N3CCNCC3)cc2)n1
Activity (PC-3 [1]): 6.3% | Activity (Mus musculus [4]): Non-toxic | Activity (Mus musculus [5]): Active | Activity (PC-3 [6]): Dose-dependent effect | Activity (PC-3 [7]): inactive | Activity (PC-3 [11]): Dose-dependent effect | Activity (PC-3 [12]): 7.1% | Activity (PC-3 [14]): inactive | Activity (PC-3 [16]): 48% | Activity (SK-BR-3 [17]): inactive
